In the library only some 5.8% were active in any assay of this set; here they are far more common.
T cruzi growth-1 – T. cruzi proliferation inhibition | T. cruzi beta-gal in NIH3T3, GalScreen luminescence, 90 h | actives 5.9% (n = 77,000) | inhibition, % at 8.34 µM;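 active means mean inhibition above about 93%, with at least 55% of replicates each passing it, limit read from the data, passing the limit was not always enough; inconclusive means only one of those two conditions holds; inactive means neither condition holds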
GASC1 inh – KDM4C (human) demethylase inhibition. GST-KDM4C 2-372, H3K9me3 peptide, LANCE TR-FRET. inhibition, % at 12.5 µM. actives 0.15% (n = 96,000);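 active means mean replicate inhibition above about 25%, with at least 55% of replicates also reaching it, limit read from the data, passing the limit was not always enough; inconclusive means only one of those two conditions met; inactive means neither condition met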
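material = GST-tagged GASC-1 (JMJD2C) catalytic fragment, aa 2-372 | amount = enzyme final amount 10 nM | medium = HEPES buffer, pH 7.5, plus ascorbate | also added = H3K9me3 peptide substrate, Fe(II), 2-oxoglutarate | dosing = single dose | times = 30 min demethylation and 1 h detection at room temperature | detection = LANCE TR-FRET | read-out basis = Fall in 671/618 emission ratio as inhibition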
IDH1 R132H inh – IDH1 R132H (human) inhibition. IDH1 R132H reductase, diaphorase/resazurin fluorescence, 60 min. inhibition, % at 10 µM. actives 0.18% (n = 70,000). AID 624101; in the data active means inhibition above about 34%; inconclusive means no clear call, values can overlap the other calls; inactive means below about 11%;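 further: 0% = DMSO and 100% = no enzyme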
Target sequence (O75874 whole entry R132H): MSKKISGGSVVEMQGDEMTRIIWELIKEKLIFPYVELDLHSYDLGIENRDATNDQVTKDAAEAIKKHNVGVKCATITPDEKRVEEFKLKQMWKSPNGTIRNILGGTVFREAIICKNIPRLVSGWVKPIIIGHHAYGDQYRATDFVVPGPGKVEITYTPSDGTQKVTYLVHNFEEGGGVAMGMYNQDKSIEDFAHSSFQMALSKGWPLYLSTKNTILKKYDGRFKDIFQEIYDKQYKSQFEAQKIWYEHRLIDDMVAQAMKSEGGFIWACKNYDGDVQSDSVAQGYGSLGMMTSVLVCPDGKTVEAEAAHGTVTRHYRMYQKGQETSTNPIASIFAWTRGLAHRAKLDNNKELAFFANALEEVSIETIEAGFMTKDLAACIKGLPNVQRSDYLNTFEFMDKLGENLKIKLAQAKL
Pf Dd2 growth – inhibitors of Plasmodium falciparum Dd2 growth; P. falciparum Dd2 growth, SYBR Green, 72 h; active compounds read low; activity change, % at 10 µM; actives 2.3% (n = 94,000); in the data active means activity change below about -80%; inconclusive means no clear call, values can overlap the other calls
T cruzi growth-2 – inhibitors of T. cruzi proliferation | shares compounds with T cruzi growth-1 | inhibition, % at 8.35 µM | T. cruzi beta-gal in NIH3T3, GalScreen luminescence, 90 h | actives 72% (n = 5,600);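 active means mean replicate inhibition above about 95% and at least 55% of replicates individually reaching it, limit read from the data; inconclusive means only one of the two criteria is met; inactive means neither criterion is met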
T cruzi growth-3 – blocks T. cruzi growth in NIH3T3 host cells; shares compounds with T cruzi growth-1; inhibition, % at 2.09 µM; AID 651740; actives 21% (n = 5,600); T. cruzi beta-gal in NIH3T3, GalScreen luminescence, 90 h;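 active means mean inhibition above about 95%, with at least 55% of replicates also reaching it, limit read from the data; inconclusive means meets just one of the two conditions; inactive means meets neither condition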;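 further: plate controls were neutral control median for no effect and positive control median for full effect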
3T3 cytotox – cytotoxicity in mouse NIH/3T3 fibroblasts; shares compounds with T cruzi growth-1; NIH/3T3 viability, CellTiter-Glo ATP luminescence, 90 h; cytotoxicity (signal decrease), % at 8.35 µM; actives 14% (n = 5,600); AID 651742;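 active means mean signal decrease across replicates above about 35% based on untreated-well scatter, with enough replicates individually passing, limit read from the data; inconclusive means no rule stated though some were filed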;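 further: 0% = median of neutral control wells and 100% = median of positive control wells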
NIH3T3 tox 2 – kills mouse NIH/3T3 fibroblasts | NIH/3T3 viability, CellTiter-Glo ATP luminescence, 90 h | shares compounds with T cruzi growth-1 | inhibition, % at 24.9 µM | AID 651744 | actives 56% (n = 5,600);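 active means mean loss of cell viability signal at or above a set limit, and enough replicates individually reaching it; inconclusive means meets only the mean limit or only the replicate share; inactive means meets neither condition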;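 further: 0% = median of neutral control wells and 100% = median of positive control wells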
Numbers without * were called inactive.

How did Cc1ccc(S(=O)(=O)N(C)C[C@H]2OCCCC[C@H](C)Oc3ccc(NS(=O)(=O)c4ccc(Cl)cc4)cc3C(=O)N([C@@H](C)CO)C[C@H]2C)cc1 do in these assays?
T cruzi growth-1: inconclusive; GASC1 inh: 0; IDH1 R132H inh: 0; Pf Dd2 growth: -64; T cruzi growth-2: 104*; T cruzi growth-3: 108*; 3T3 cytotox: -37; NIH3T3 tox 2: -16

How did COc1ccccc1-c1ccc2c(c1)O[C@@H](CN(C)C(=O)c1ccncc1)[C@@H](C)CN([C@@H](C)CO)S2(=O)=O do in these assays?
T cruzi growth-1: 108*; GASC1 inh: -1; IDH1 R132H inh: 4; Pf Dd2 growth: -10; T cruzi growth-2: 96*; T cruzi growth-3: 88; 3T3 cytotox: 10; NIH3T3 tox 2: 25*

Results for OC[C@H]1[C@@H](c2ccc(C#Cc3cccnc3)cc2)[C@@H]2CN(Cc3ccccc3F)CCCCN12 ?
T cruzi growth-1: 111*; GASC1 inh: 0; Pf Dd2 growth: -74; T cruzi growth-2: 96*; T cruzi growth-3: inconclusive; 3T3 cytotox: 36*; NIH3T3 tox 2: 104*

Results for COc1ccc(C#Cc2cnc3c(c2)C(=O)N([C@H](C)CO)C[C@@H](C)[C@H](CN(C)C(=O)CC2CC2)O3)cc1 ?
T cruzi growth-1: -18; GASC1 inh: 0; IDH1 R132H inh: 6; Pf Dd2 growth: -64

Results for O=C(C[C@@H]1C=C[C@@H](NS(=O)(=O)c2ccc(F)cc2)[C@H](CO)O1)NCc1ccncn1 ?
T cruzi growth-1: 73; GASC1 inh: 1; IDH1 R132H inh: 0; Pf Dd2 growth: -21

Results for C[C@H]1CN([C@@H](C)CO)C(=O)c2cc(/C=C/c3ccccc3)cnc2O[C@@H]1CN(C)Cc1ccccc1F ?
T cruzi growth-1: 112*; GASC1 inh: -1; IDH1 R132H inh: 0; Pf Dd2 growth: -47; T cruzi growth-2: 111*; T cruzi growth-3: 79; 3T3 cytotox: 7; NIH3T3 tox 2: 105*

Results for COc1ccc(S(=O)(=O)Nc2ccc3c(c2)C(=O)N([C@H](C)CO)C[C@H](C)[C@@H](CN(C)C(=O)Nc2ccc(C(F)(F)F)cc2)OCCCC[C@H](C)O3)cc1 ?
T cruzi growth-1: 101*; Pf Dd2 growth: -72; T cruzi growth-2: 109*; T cruzi growth-3: 116*; 3T3 cytotox: 10; NIH3T3 tox 2: 13

What do the screens show for `C[C@H]1CCCCO[C@@H](CN(C)C(=O)Nc2ccccc2)[C@@H](C)CN([C@@H](C)CO)C(=O)c2cc(NC(=O)Nc3ccc4c(c3)OCO4)ccc2O1`?
T cruzi growth-1: 123*; GASC1 inh: 1; IDH1 R132H inh: 1; Pf Dd2 growth: 1; T cruzi growth-2: 113*; T cruzi growth-3: 60; 3T3 cytotox: 8; NIH3T3 tox 2: -2

How did C[C@@H]1CN([C@H](C)CO)S(=O)(=O)c2ccc(C#Cc3ccccc3F)cc2O[C@@H]1CN(C)C(=O)Cc1ccncc1 do in these assays?
GASC1 inh: -2; IDH1 R132H inh: 1; Pf Dd2 growth: -60

Results for O=C(NC[C@@H]1[C@H](c2ccccc2)[C@H](CO)N1CC1CCCC1)c1ccccc1 ?
T cruzi growth-1: 93; GASC1 inh: -2; Pf Dd2 growth: -24

What do the screens show for `C[C@@H]1CN([C@@H](C)CO)C(=O)c2cc(NC(=O)NC3CCCCC3)ccc2O[C@H]1CN(C)Cc1ccc(C(=O)O)cc1`?
GASC1 inh: 0; IDH1 R132H inh: -1; Pf Dd2 growth: 13

Results for C[C@H]1CN([C@@H](C)CO)C(=O)Cc2cc(NC(=O)c3ccncc3)ccc2O[C@@H]1CN(C)Cc1ccc(-c2ccccc2)cc1 ?
T cruzi growth-1: 81; GASC1 inh: 0; IDH1 R132H inh: 1; Pf Dd2 growth: -36

Results for CCNC(=O)C[C@@H]1CC[C@H]2[C@@H](COC[C@@H](O)CN2Cc2ccncc2)O1 ?
T cruzi growth-1: -1; GASC1 inh: 9
